CHRM4 PAM: CHRM4 positive allosteric modulation; activation, % at 3 µM; CHO-K1 hM4/Gqi5, Fluo-8 calcium fluorescence, ACh EC20; 0% = ACh EC20, 100% = maximal ACh; P08173; hit rate 0.4% among 360,000; AID 624126;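 active = activation above its plate's cutoff, the mean activation of sample wells plus 3 SD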
M4 antag: antagonists of human muscarinic M4 receptor (CHRM4); inhibition, % at 3 µM; CHO-hM4 cells, ACh EC80, Fluo-8 calcium fluorescence; hit rate 0.73% among 360,000; P08173;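 active = inhibition above its plate's cutoff, the mean inhibition of sample wells plus 3 SD, cut at about 27% in these data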;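 also: 0% = acetylcholine EC80 with DMSO and 100% = DMSO without agonist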
M5 antag: blocks acetylcholine activation of human M5 receptor. P08912. CHO-hM5 cells, Fluo-8 calcium fluorescence, ACh EC80. inhibition, % at 3 µM. hit rate 0.59% among 360,000;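 active = inhibition above a per-plate cutoff, the mean of that plate's test compounds plus 3 SD, cut at about 27% in these data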;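 also: 0% = acetylcholine EC80 with DMSO and 100% = DMSO without agonist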
Target sequence (P08912 whole entry, looked up): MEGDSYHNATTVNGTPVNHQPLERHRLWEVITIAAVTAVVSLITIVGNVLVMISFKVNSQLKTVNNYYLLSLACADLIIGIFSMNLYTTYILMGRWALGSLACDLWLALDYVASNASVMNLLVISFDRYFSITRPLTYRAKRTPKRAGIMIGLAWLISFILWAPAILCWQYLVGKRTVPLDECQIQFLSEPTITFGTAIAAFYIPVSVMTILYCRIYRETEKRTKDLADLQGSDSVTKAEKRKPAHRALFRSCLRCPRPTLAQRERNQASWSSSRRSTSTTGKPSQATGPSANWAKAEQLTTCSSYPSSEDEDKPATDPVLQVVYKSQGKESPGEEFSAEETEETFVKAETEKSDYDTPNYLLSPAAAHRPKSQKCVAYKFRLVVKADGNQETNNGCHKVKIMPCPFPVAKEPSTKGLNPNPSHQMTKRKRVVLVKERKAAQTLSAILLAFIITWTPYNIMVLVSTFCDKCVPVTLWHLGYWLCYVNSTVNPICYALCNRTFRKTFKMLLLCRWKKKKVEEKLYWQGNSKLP
M5 PAM: CHRM5 positive allosteric modulation | P08912 | CHO-K1 hM5, Fluo-8 calcium, ACh EC20 PAM; 0% = ACh EC20, 100% = ACh EC100 | activation, % at 3 µM | hit rate 0.3% among 360,000;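 active = activation above the run cutoff, the mean activation of all test compounds plus 3 SD, cut at about 18% in these data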
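Assay system: CHO-K1 hM5 cells / Incubation: Fluo-8 loading 80 min at 37 °C plus 30 min room temperature / Technique: Fluo-8 calcium dye fluorescence, kinetic read / Repeats: single replicate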
CHRM4 agonist: CHRM4 agonism in calcium assay; P08173; CHO-K1 hM4/Gqi5, Fluo-8 calcium fluorescence; vehicle 0%, full acetylcholine response 100%; activation, % at 3 µM; hit rate 0.14% among 360,000;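 active = activation above the run mean over all test wells plus 3 SD, cut at about 32% in these data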;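 also: peak over basal fluorescence ratio per well then scaled between controls; 0% = DMSO wells and 100% = acetylcholine at EC100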
M5 ag: CHRM5 agonism in calcium assay; hit rate 0.19% among 360,000; P08912; activation, % at 3 µM; CHO-K1 hM5 cells, Fluo-8 calcium fluorescence; 0% DMSO wells, 100% maximal acetylcholine response;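 active = activation above the run's mean over test compounds plus 3 SD, cut at about 23% in these data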;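 also: signal is peak over basal fluorescence ratio across the kinetic read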
The depositor's hits bear a star. Most compounds without a hit are left out; they make up all but 1.9% or so of the library.

SMILES	CHRM4 PAM	M4 antag	M5 antag	M5 PAM	CHRM4 agonist	M5 ag
CC1(c2ccc(OC(F)F)cc2)NC(=O)N(CC(=O)Nc2ccc(Cl)cc2F)C1=O (stereo unspecified)	-3	3	3	4	31	30*
CCc1nnc(NC(=O)CCN2C(=O)/C(=C/c3cc(OC)c(OC)c(OC)c3)SC2=S)s1	15*	-28	-11	4	2	-3
Cc1csc(NC(=O)C2CC(=O)N(c3ccc4c(c3)OCCO4)C2)n1 (stereo unspecified)	-2	-4	-1	-6	3	3
CC(C)(C)c1ccc(-c2cn(-c3ccc(Br)cc3)c3[n+]2CCCS3)cc1	-19	50*	58*	-20	3	-11
CNC(=O)Nc1ccccc1C(=O)NCc1ccccc1	10	87*	-3	1	-3	-2
CCn1c(=O)n(CC)c2cc(NC(=O)c3ccccc3Cl)ccc21	-3	6	-21	20*	0	9
CCNC(=O)C1(c2ccccc2)CCCC1	9	4	-1	5	1	1
Nc1nonc1C(=O)NCCNCc1ccccc1OCc1ccccc1F	-10	5	2	-2	11	2
COc1ccc(NC(=S)NC(NC(=O)c2cccc(Cl)c2)C(Cl)(Cl)Cl)c([N+](=O)[O-])c1 (stereo unspecified)	-5	8	39*	-19	21	12
NC(=O)c1oc2ccccc2c1NC(=O)c1ccc(F)cc1	-18	39*	8	-12	7	1
COc1ccc(C(=O)N/N=C/c2ccc(OC)c(COc3c(F)c(F)cc(F)c3F)c2)cc1	-8	-4	11	2	4	-5
O=C(O)C1CCCCC1C(=O)NCc1ccccc1 (stereo unspecified)	-3	2	4	-4	0	0
Cc1cc(C)cc(N(CCC#N)C(=O)COC(=O)Cn2[nH]c(=O)c3ccccc3c2=O)c1	-1	-10	5	-1	2	7
CN(C)c1ccc(/C=C/c2ccc3c4ccccc4ccc3[n+]2-c2ccccc2)cc1	-22	40*	43*	-28	18	-1
COc1nc(C)ccc1-c1noc(-c2ccco2)n1	0	4	-5	1	-2	-1
O=C(NCCCN1CCOCC1)c1ccc2c(c1)N(Cc1c(F)cccc1Cl)C(=O)CS2	-20	58*	19	-16	2	-7
CN1CCC(n2[nH]c(-c3ccccc3)c(Cc3ccccc3)c2=O)CC1	-11	98*	98*	-37	2	-13
Oc1ccc(-c2cc(-c3ccc(O)cc3)nc(-c3ccccc3)n2)cc1	34*	23	17	-7	6	-1
O=C(COc1ccc(Cl)cc1)Nc1ccc(C(=O)O)cc1NC(=O)COc1ccc(Cl)cc1	7	1	10	-4	1	0
CC(CNc1ccc(Cl)cc1)(CNc1ccc(Cl)cc1)[N+](=O)[O-]	-2	-6	0	4	5	2
COC(=O)N/N=C/c1ccc([N+](=O)[O-])o1	30*	14	-13	10	1	2
CCCCCn1c(CNC(=O)CCC)nc2ccccc21	8	-8	-2	-4	1	-1
CC(C)(C)NC(=O)C(CCc1ccccc1)n1c(=O)c(-c2cc3ccccc3[nH]2)nc2ccccc21 (stereo unspecified)	-4	-6	-13	4	1	-2
N#Cc1c(Cl)nsc1NN	-17	23	31*	-20	20	10
CC(C)OC(=O)c1c(NC(=O)CCC(=O)O)sc2c1CCCCC2	21*	16	-1	16	1	-2
SMILES	CHRM4 PAM	M4 antag	M5 antag	M5 PAM	CHRM4 agonist	M5 ag
COc1cc(NC(=O)CN2C(=O)C(c3ccccc3)=NC23CCCCCC3)cc(OC)c1	21*	-3	-1	4	2	0
O=C(N/N=C/c1cc(Br)cc([N+](=O)[O-])c1O)c1ccc(NC(=O)c2ccc(F)cc2)cc1	3	-6	4	-6	1	-2
CC(=O)Nc1ccc(C(=O)N2CCc3cc4c(cc3C2C)OCCCO4)cc1 (stereo unspecified)	-14	39*	3	-3	1	-6
CCNc1nc(N2CCCC2)nc(N2CCCC2)n1	-8	4	2	0	0	-7
CC(C(=O)Nc1ccc(F)c(F)c1F)N(C)Cc1cccs1 (stereo unspecified)	-1	1	-11	3	-1	0
O=C(CN1CCCC1)N1c2ccccc2Sc2ccccc21	-25	61*	59*	-14	0	-10
CCC(C)NC(=O)c1cnn2c(C)c3c(nc12)CCCC3 (stereo unspecified)	39*	18	-1	-3	-2	-5
CC(=O)N1CCN(C(=O)COc2ccc(N(C)S(=O)(=O)c3cccs3)cc2)CC1	18	-22	-1	20*	2	-1
CCCCN1C(=O)C(CC(=O)NCc2ccco2)CC(C(=O)N(CC)CC)=C1C (stereo unspecified)	0	3	-1	1	2	0
Cn1cccc1CC(=O)N/N=C\c1c2ccccc2cc2ccccc12	3	-11	-7	1	0	-1
CCc1ccc(CNC(=O)c2ccc3c(c2)NC(=O)C(N2CCOCC2)S3)cc1 (stereo unspecified)	5	0	-10	13	6	2
Cc1ccc(S(=O)(=O)Nc2ccc(N3CCCCC3)cc2)cc1	0	0	-13	-5	1	-2
Cc1ccc(N2CCCn3c2cc(C)c(C#N)c3=O)cc1C	9	-2	5	3	0	0
O=C(Nc1ccccc1Cl)N1CCCN(c2nc(-c3ccccc3)ns2)CC1	-38	-1	16	-29	14	2
COC(=O)CCCn1cc(CN(C)C2CN(Cc3cn(CCCC(=O)OC)nn3)S(=O)(=O)C2)nn1 (stereo unspecified)	4	1	12	-8	1	3
COc1ccc(CCNS(=O)(=O)c2ccc3c(c2)NC(=O)CCS3)cc1OC	6	-16	-6	20*	1	6
CCCC(=O)Nc1nnc(SCC(=O)Nc2ccc(OCC)cc2)s1	2	8	7	-4	0	2
COc1ccc(C(=O)Nc2cc(=O)[nH]c3ncnn23)cc1	4	29*	5	1	0	-1
O=C(CSc1nnc(-c2c[nH]c3ccccc23)n1C1CC1)NC1CCS(=O)(=O)C1 (stereo unspecified)	0	-27	0	-3	0	-3
